Converted amounts (≈) assume the structure as drawn.

This note sets out measurements from ChEMBL document CHEMBL4038284, “Synthesis of novel quinoline-based 4,5-dihydro-1H-pyrazoles as potential anticancer, antifungal, antibacterial and antiprotozoal agents” (Eur J Med Chem, 2017).

In series [1] the test system is Cryptococcus neoformans. The series is described as follows: Growth inhibition of Cryptococcus neoformans ATCC 32264 at 3.4 ug/ml incubated for 48 hrs under dark condition by broth microdilution method relative to control. The settings on record: ATCC 32264, 48 h, read-out: GI. The format is functional.
The test system of series [2] is Cryptococcus neoformans. In words: Growth inhibition of Cryptococcus neoformans ATCC 32264 at 250 ug/ml incubated for 48 hrs under dark condition by broth microdilution method relative to control. The settings on record: ATCC 32264, 48 h, read-out: GI. The format is functional. The procedure, abridged: (§1)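 CLSI M27-A3 broth microdilution in RPMI-1640, DMSO ≤1%. Inoculum 1-5 × 10^3 CFU/mL. Incubated 48 h at 30 °C, dark. % inhibition = 100 − (OD405 test − sterility control)/(OD405 growth control − sterility control), with growth and sterility control wells. Triplicate.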
(In broth dilution the organism is exposed to a series of concentrations in liquid medium.)

The test system of series [3] is Cryptococcus neoformans. The series is described as follows: Growth inhibition of Cryptococcus neoformans ATCC 32264 at 125 ug/ml incubated for 48 hrs under dark condition by broth microdilution method relative to control. It counts as functional. To be noted: ATCC 32264, 48 h, read-out: GI. The essentials: as §1
Series [4] has as its system Cryptococcus neoformans. In words: Growth inhibition of Cryptococcus neoformans ATCC 32264 at 62.5 ug/ml incubated for 48 hrs under dark condition by broth microdilution method relative to control. The format is functional. The settings on record: ATCC 32264, 48 h, read-out: GI. The essentials:
as §1

The next series concerns U-937. In words: Cytotoxicity against human U937 cells after 72 hrs by MTT assay. It counts as cell-based. To be noted: u-937, 72 h. The essentials:
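Exponentially growing U-937 at 1 × 10^5 cells/mL in RPMI-1640 with 10% FBS were exposed to 200, 50, 12.5 and 3.125 µg/mL for 72 h at 37 °C, 5% CO2. MTT for 3 h, stopped with isopropanol/SDS, formazan read at 570 nm, blank-corrected. LC50 by Probit from % viability against untreated cells. Triplicate, at least two independent experiments.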
(Formazan colour is commonly taken as a measure of viable cells.)

Series [5] relates to Cryptococcus neoformans. The series is described as follows: Growth inhibition of Cryptococcus neoformans ATCC 32264 at 31.25 ug/ml incubated for 48 hrs under dark condition by broth microdilution method relative to control. It counts as functional. To be noted: ATCC 32264, 48 h, read-out: GI. The procedure, abridged:
as §1

The subject of series [6] is Cryptococcus neoformans. The series is described as follows: Growth inhibition of Cryptococcus neoformans ATCC 32264 at 7.8 ug/ml incubated for 48 hrs under dark condition by broth microdilution method relative to control. The settings on record: ATCC 32264, 48 h, read-out: GI. It counts as functional. The procedure, abridged: as §1
In series [7] the test system is Cryptococcus neoformans. The series is described as follows: Growth inhibition of Cryptococcus neoformans ATCC 32264 at 15.62 ug/ml incubated for 48 hrs under dark condition by broth microdilution method relative to control. It counts as functional. The settings on record: ATCC 32264, 48 h, read-out: GI. The essentials:
as §1

The next series deals with Plasmodium falciparum. In words: Antiplasmodial activity against chloroquine-sensitive Plasmodium falciparum 3D7 assessed as reduction in parasitic LDH activity after 48 hrs by Malstat reagent based […] method. The format is functional. The settings on record: 3D7, 48 h. The essentials: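 Unsynchronized P. falciparum 3D7 at 0.5% parasitemia and 1% hematocrit in RPMI with 3% Albumax II. Exposed to 100, 25, 6.25 and 1.56 µg/mL for 48 h at 37 °C under 90% N2/5% CO2/5% O2. After three freeze-thaw cycles, LDH measured with Malstat and NBT/PES, 1 h in the dark, read at 650 nm. IC50 by Probit; triplicate, ≥2 experiments.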

A further series relates to Trypanosoma cruzi. In words: Antitrypanosomal activity against Trypanosoma cruzi Tulahuen intracellular amastigote harboring LacZ infected in human U937 cells after 72 hrs by CPRG/Nonidet reagent based spectrophotometric method. It counts as functional, cell-based. To be noted: U-937, 72 h. The essentials: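 U-937 cells at 2.5 × 10^5 cells/mL in RPMI-1640 with 10% serum and 0.1 µg/mL PMA were infected with β-galactosidase-transfected Tulahuen epimastigotes at 5 parasites per cell. Infected cells were exposed to 50, 12.5, 3.125 and 0.78 µg/mL for 72 h. CPRG (100 uM) and 0.1% Nonidet P-40 were added for 3 h, read at 570 nm. EC50 by Probit. Triplicate, at least two experiments; benznidazole as reference.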

With `C[C@@H]1[C@H](O)[C@@H](C)/C=C/C=C/C=C/C=C/C=C/C=C/C=C/[C@H](O[C@@H]2O[C@H](C)[C@@H](O)[C@H](N)[C@@H]2O)C[C@@H]2O[C@](O)(C[C@@H](O)C[C@@H](O)[C@H](O)CC[C@@H](O)C[C@@H](O)CC(=O)O[C@H]1C)C[C@H](O)[C@H]2C(=O)O` [AMPHOTERICIN B], in the series on Cryptococcus neoformans [1], the inhibition of growth at 3.4 µg/mL was found to be 100%. Moreover, the inhibition of growth at 250 µg/mL in the series on Cryptococcus neoformans [2] came out at 100%. In addition, the inhibition of growth at 125 µg/mL in the series on Cryptococcus neoformans [3] came to 100%. In addition, the inhibition of growth at 62.5 µg/mL with Cryptococcus neoformans [4] is 100%. Further, the LC50 (usually the concentration that kills 50% of the test population) in the series on U-937 amounted to 36 µg/mL (≈ 39 µM). In addition, the inhibition of growth at 31.25 µg/mL with Cryptococcus neoformans [5] is 100%. The inhibition of growth at 7.8 µg/mL in the series with Cryptococcus neoformans [6] was 100%. For the same molecule, the inhibition of growth at 15.62 µg/mL in the series with Cryptococcus neoformans [7] stood at 100%.
With `CCN(CC)CCCC(C)Nc1ccnc2cc(Cl)ccc12.O=P(O)(O)O.O=P(O)(O)O` (stereo unspecified) [CHLOROQUINE PHOSPHATE], in the series on Plasmodium falciparum, the EC50 (commonly the concentration needed to bring the measured effect to its halfway point) worked out at 18.9 µg/mL.
Take `O=C(Cn1ccnc1[N+](=O)[O-])NCc1ccccc1` [BENZNIDAZOLE]: the LC50 in the series on U-937 is 180 µg/mL (≈ 692 µM). Also, it took 10.7 µg/mL (≈ 41.1 µM) to reach a half-maximal effect with Trypanosoma cruzi (EC50).
